CXCR6 block = CXCR6 receptor inhibitors, primary screen, cell-based, beta-arrestin, luminescence, CHO-K1 PathHunter, 1536-well; AID 602244, 2012; 360,000 tested, 0.36% active; inhibition, % at 20 µM; C-X-C chemokine receptor type 6 (Homo sapiens), O00574; in the data active = inhibition above about 34%, passing the limit was not always enough;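 also: antagonist mode with CXCL16 agonist at 10 nM final; 0% = 10 nM CXCL16 with DMSO and 100% = unstimulated wells without agonist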
Target sequence (O00574 whole entry, looked up): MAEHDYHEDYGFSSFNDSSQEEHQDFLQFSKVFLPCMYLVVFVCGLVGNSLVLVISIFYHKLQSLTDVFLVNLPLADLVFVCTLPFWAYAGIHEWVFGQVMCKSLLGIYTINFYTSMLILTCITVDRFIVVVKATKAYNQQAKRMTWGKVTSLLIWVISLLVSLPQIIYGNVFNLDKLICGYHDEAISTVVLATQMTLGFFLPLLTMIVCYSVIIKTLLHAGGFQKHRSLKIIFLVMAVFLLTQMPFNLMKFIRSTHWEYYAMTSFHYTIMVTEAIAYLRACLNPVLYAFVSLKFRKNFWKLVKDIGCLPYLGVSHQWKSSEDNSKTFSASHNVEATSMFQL
APJ antag = antagonists of human apelin receptor APJ, primary screen, CHO-K1 cells, beta-arrestin complementation, luminescence | 330,000 tested, 0.32% active | inhibition, % at 20 µM | AID 2521, 2010 | P35414;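 active = inhibition above about 40% at 20 µM, limit read from the data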;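 also: cells challenged with 10 nM apelin-13 agonist together with compound; plate controls were apelin-13 plus DMSO wells for no effect and DMSO wells lacking apelin-13 for full effect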
EBI2 block = EBI2 receptor antagonists, beta-arrestin recruitment, primary screen, cell-based, luminescence, 7a,25-OHC stimulation, uHTS; G-protein coupled receptor 183 (Homo sapiens), P32249; 7a,25-OHC stimulated; inhibition, % at 5 µM; 360,000 tested, 0.81% active; in the data active = inhibition above about 38%;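 also: enzyme fragment complementation signal reports receptor beta-arrestin coupling in cells; 0% = agonist plus DMSO wells and 100% = wells without agonist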
Target sequence (P32249 whole entry, looked up, the tested form may be a part): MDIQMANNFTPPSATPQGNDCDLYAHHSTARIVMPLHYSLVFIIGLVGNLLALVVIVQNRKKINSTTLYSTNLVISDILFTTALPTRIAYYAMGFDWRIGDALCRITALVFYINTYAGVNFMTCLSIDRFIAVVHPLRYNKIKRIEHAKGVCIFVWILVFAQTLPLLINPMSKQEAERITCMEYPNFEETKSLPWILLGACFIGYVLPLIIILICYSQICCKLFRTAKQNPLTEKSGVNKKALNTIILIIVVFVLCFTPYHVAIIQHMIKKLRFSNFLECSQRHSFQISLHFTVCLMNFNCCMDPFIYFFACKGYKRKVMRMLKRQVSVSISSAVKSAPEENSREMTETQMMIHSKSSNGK
CCR6 antag = CCR6 receptor antagonists, primary screen, cell-based, CHO-K1, luminescence, beta-arrestin, uHTS. inhibition, % at 20 µM. CHO-K1 CCR6 PathHunter beta-arrestin, CCL20-stimulated. C-C chemokine receptor type 6 (Homo sapiens), P51684. 340,000 tested, 0.49% active;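 active = compounds whose inhibition of the agonist-driven luminescence signal at 20 µM reaches about 50%, limit read from the data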;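 also: cells stimulated with CCL20 at 14 nM final; plate controls were DMSO with CCL20 for no effect and DMSO without agonist for full effect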
APJ ag = agonists of human apelin receptor APJ, primary screen, CHO-K1 cells, PathHunter beta-arrestin, luminescence; AID 2520, 2010; 330,000 tested, 0.11% active; P35414; activation, % at 20 µM; 0% DMSO wells, 100% apelin;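 active = activation more than six SD over the plate average, tested at 20 µM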;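 also: 0% = DMSO alone and 100% = apelin-13 at 10 nM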
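Material: engineered CHO-K1 APJ arrestin reporter cells; amount: 1000 CHO-K1 reporter cells seeded per well; incubation: compound stimulation 90 min at 25 °C, detection 60 min; signal: luminescent beta-gal fragment complementation, chemiluminescent substrate; read-out basis: APJ agonist activity; controls: DMSO-only wells as negative, 10 nM Apelin-13 as positive control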
APJ ag confirm = agonists of human apelin receptor APJ, confirmation, cell-based, single concentration, CHO-K1, beta-arrestin, luminescence; activation, % at 20 µM; shares compounds with APJ ag; CHO-K1 APJ PathHunter beta-arrestin; 310 tested, 10% active;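 active = activation above 40%, taking the highest of four retests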;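 also: plate controls were DMSO wells for no effect and apelin-13 at 10 nM for full effect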
* = called active by the depositor; x = not tested or not shown. A selection: hits, their analogues and other compounds. The true share with any hit is near 1.5%.

SMILES | CXCR6 block | APJ antag | EBI2 block | CCR6 antag | APJ ag | APJ ag confirm
CCN(CC)CCNC(=O)c1ccc(NC(=O)c2cc(-c3ccco3)nc3ccccc23)cc1 | 4 | -19 | 5 | 7 | 55* | 2
N#C/C(=C\c1ccc(C(=O)O)cc1)c1nc2sc3c(c2c(=O)[nH]1)CCCC3 | -1 | x | 7 | 8 | x | x
CCOC(=O)[C@]12CCCC=C1N(Cc1ccc(Cl)cc1Cl)C(=O)[C@H](CC(=O)NCC13CC4CC(CC(C4)C1)C3)C2 | 8 | x | 17 | x | x | x
CC1=C(C(=O)OCc2ccccc2)C(c2cccc(F)c2)NC(=O)N1 (stereo not drawn) | -22 | 12 | 0 | -3 | 19* | 8
CC(=O)Nc1cccc(NC(=O)c2cc(-c3cccnc3)nc3ccc(Br)cc23)c1 | 4 | 2 | -27 | 9 | 6 | x
O=C(Nc1ccncc1)c1cc2ccccc2cc1O | -40 | -213 | -35 | -32 | 47* | 33
COc1ccccc1-n1c(SC)nc(O)cc1=O | 0 | -70 | -2 | 0 | 66* | 88*
CC1(c2nnc(Cc3ccccc3)o2)CC(c2ccc(OC(F)(F)F)cc2)=NO1 (stereo not drawn) | 2 | 1 | -4 | 19 | 5 | x
Cc1ccc(C(=O)N2CCN(c3ncnc4c3cnn4-c3ccccc3)CC2)cc1 | -9 | -20 | 13 | x | 32* | -2
COc1ccc(/C(N)=N/OC(=O)c2ccc(OC)c([N+](=O)[O-])c2)cc1OC | -4 | -72 | -1 | -10 | 18* | 34
CCCCC[C@H](C)N1C[C@@H](COCc2ccccc2)Oc2cc(N3CC[C@@H](O)C3)ccc2S1(=O)=O | 3 | x | 9 | x | x | x
COc1ccc(S(=O)(=O)NC2CC2)cc1-n1cnnn1 | -5 | -26 | -6 | 7 | 14* | 8
COc1ccc(C(=O)/C=C/c2ccc(OC3CSC3)cc2)cc1OC | 4 | 4 | 21 | 17 | 0 | x
N#Cc1nnn(-c2ccc(Cl)cc2)c1N | -6 | -13 | -3 | -7 | -1 | x
Cc1cc(C)n2nc3nc(N4CCCCC4)nc(-c4ccco4)c3c2n1 | 3 | 26 | -5 | 17 | 73* | 41*
O=C(Nc1nnc(-c2ccco2)o1)c1ccc(Cl)s1 | 11 | -16 | -6 | -4 | -1 | x
CC(C)C(NC(=O)c1ccccc1)C(=O)N1CCN(C/C=C/c2ccccc2)CC1 (stereo not drawn) | 9 | 6 | 22 | 3 | -2 | x
CCOC(=O)C1=CC[C@@H](c2cccc(Br)c2)N(S(=O)(=O)c2ccc(F)cc2)[C@H]1c1cccc(Cl)c1 | x | x | 18 | x | x | x
CCSc1ccc(/C(N)=N/OC(=O)c2cccs2)cn1 | -43 | -168 | -18 | -32 | 43* | 11
CC(=O)Nc1ccc(OCC(=O)Nc2ccc(Cl)c(S(=O)(=O)N3CCOCC3)c2)cc1 | -17 | 0 | -20 | x | 17* | -1
CCOc1cc2[nH]c(=S)n(CCC(=O)N3CCc4ccccc4C3)c(=O)c2cc1OCC | -2 | -11 | -7 | -18 | 53* | 48*
CCOC(=O)c1ccc(NC(=O)CSc2nnnn2CCCO)cc1 | -6 | 15 | -1 | 0 | -4 | x
Cc1ccc(-c2nn(-c3ccccc3)cc2/C=C/C(=O)OCC(=O)NC2CC2)o1 | -6 | -27 | -15 | -10 | 12* | 5
CC(C)c1ccc(S(=O)(=O)/N=C2/C=C(Sc3ncn[nH]3)C(=O)c3ccccc32)cc1 | 9 | x | 11 | 7 | x | x
COc1ccc(C)cc1S(=O)(=O)N(C)CC(=O)NCc1ccco1 | 1 | -28 | -14 | 1 | 25* | 25
SMILES | CXCR6 block | APJ antag | EBI2 block | CCR6 antag | APJ ag | APJ ag confirm
N#CC1=C(c2ccccc2)/C(=C/c2ccccc2)OC1=O | 35 | -18 | 5 | 64* | 17* | 12
CSC1=C(C#N)C(c2ccccc2)C(C(C)=O)=C(C)N1 (stereo not drawn) | -12 | -4 | 11 | 7 | -3 | x
CCCc1cc(C(=O)Nc2sc3c(c2C(=O)OCC)CCCC3)no1 | -3 | 16 | 7 | -2 | 68* | 1
O=C(CP(=O)(c1ccccc1)c1ccccc1)Nc1nc2ccc(Cl)cc2s1 | 8 | 10 | -7 | 13 | -3 | x
FCCCOc1ccc(/C=N/OCc2c(Cl)cccc2Cl)cc1 | -1 | 3 | 35 | -1 | -1 | x
Cc1ccc(NC(=O)Cn2cc(C(F)(F)F)cc(Cl)c2=O)cc1Cl | 4 | 11 | -17 | 9 | 1 | x
CCc1c(C2(O)CCCCC2)[nH]c2ccc(C(F)(F)F)cc12 | -16 | 0 | -2 | -4 | 1 | x
COc1ccc2noc3c2c1C(=O)c1ccccc1-3 | -2 | -35 | -21 | -4 | 21* | 28
NNC(=O)CCc1ccc(S(=O)(=O)N2CCOCC2)cc1 | 5 | 0 | -4 | -5 | -2 | x
COC1=CC(C)C2CC3OC(O)CC4C(C)=C(OC)C(=O)C(C2(C)C1=O)C34C (stereo not drawn) | -1 | x | -2 | x | x | x
Cc1cccc(/C(N)=N/OC(=O)c2cccc3ccccc23)c1 | -33 | -128 | -3 | x | 36* | 32
C/C(=N\NC(=O)C(O)c1ccccc1)c1cccnc1 (stereo not drawn) | 2 | -2 | -7 | -1 | -2 | x
COc1ccc(OC)c(/C=N/NC(=O)c2cccc3ccccc23)c1 | 5 | 4 | 10 | 5 | -2 | x
CCN(CC)S(=O)(=O)c1ccc(OCC(=O)NC(=O)Cc2ccccc2)c([N+](=O)[O-])c1 | -1 | -137 | -8 | 2 | 12* | 26
CCOc1cc2[nH]c(=S)n(CC3CCCN3CC)c(=O)c2cc1OCC (stereo not drawn) | 11 | 16 | 9 | -8 | 17* | 25
CN1CCc2c(sc(/N=C/c3c[nH]c4ccccc34)c2C#N)C1 | 7 | 3 | 0 | 17 | 38* | -6
COc1ccc(NC(=O)/C(C#N)=C/c2ccc(Sc3nncn3C)c([N+](=O)[O-])c2)cc1 | 0 | -45 | -3 | 20 | 18* | 18
O=C1N=c2ccccc2=C1c1sc(NS(=O)(=O)c2ccccc2)nc1O | 10 | 22 | 3 | 14 | -8 | x
O=C(NCc1cccc(C(F)(F)F)c1)C1C(=O)Nc2ccccc2C(=O)N1C1CCCC1 (stereo not drawn) | x | x | -8 | x | x | x
N#Cc1nc(-c2ccc(OCc3ccc(Cl)cc3)cc2)oc1N1CCC(C(N)=O)CC1 | 2 | 6 | -5 | 11 | -2 | x
